In ChEMBL document CHEMBL2429828, “Discovery of thiazolyl-phthalazinone acetamides as potent glucose uptake activators via high-throughput screening” (Bioorg Med Chem Lett, 2013):
The source made the active and inactive calls. The calls are words filed in the database; no cut-off is given here.

What was measured:
[1] = test system: L6; assay: Induction of glucose uptake in rat L6 cells pulsed with C14-deoxy glucose at 10 uM after 24 hrs in presence of insulin relative to control; assay type: functional
Procedure, shortened: (§1)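 L6 rat skeletal muscle cells grown in MEM alpha with 10% serum, differentiated at confluence in 2% serum, then serum-starved. Treated overnight; after 24 h, pulsed 10 min with 14C-deoxyglucose in presence of insulin. Uptake read by scintillation after lysis with Microscint PS.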

[2] = test system: L6; assay: Induction of glucose uptake in rat L6 cells pulsed with C14-deoxy glucose after 24 hrs in presence of insulin; assay type: functional, cell-based; conditions: L6, 24 h; procedure, shortened: as §1
[3] = target: T1, Peroxisome proliferator-activated receptor gamma (Homo sapiens) (UniProt P37231); assay: Transactivation of GAL4 DNA binding domain-fused human PPAR-gamma ligand binding domain transfected in African green monkey CV1 cells after 24 hrs by luciferase reporter gene assay; assay type: cell-based; conditions: CV-1
T1 sequence (whole entry): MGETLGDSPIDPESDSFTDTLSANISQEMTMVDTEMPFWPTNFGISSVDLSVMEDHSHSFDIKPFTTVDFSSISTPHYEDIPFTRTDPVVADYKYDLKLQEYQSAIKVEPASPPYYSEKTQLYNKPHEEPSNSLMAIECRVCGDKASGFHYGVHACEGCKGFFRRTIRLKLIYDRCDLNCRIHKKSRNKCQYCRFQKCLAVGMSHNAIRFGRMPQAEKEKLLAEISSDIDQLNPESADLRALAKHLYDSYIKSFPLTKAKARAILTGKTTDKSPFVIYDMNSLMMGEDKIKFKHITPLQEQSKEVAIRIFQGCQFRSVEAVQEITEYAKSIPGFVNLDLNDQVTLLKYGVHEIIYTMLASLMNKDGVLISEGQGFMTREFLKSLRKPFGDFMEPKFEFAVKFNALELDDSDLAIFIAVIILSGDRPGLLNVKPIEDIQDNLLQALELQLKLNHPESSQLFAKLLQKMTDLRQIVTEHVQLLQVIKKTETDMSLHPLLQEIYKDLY
Procedure, shortened: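 CV-1 cells seeded at 25,000 cells/well, incubated overnight, then transiently co-transfected (Lipofectamine 2000) with Gal4-element luciferase reporter and GAL4 DBD–PPAR-γ LBD plasmid. Compounds added 6 h post-transfection for 24 h, then luminescence read. Values expressed as % of 1 µM rosiglitazone response (set as 100%). Triplicates, repeated twice.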

Row | Structure (SMILES) | fold change (FC) [1] | EC50 [2] [nM] | Activity [3] [%] | Activity [1]
1 | Cn1nc(CC(=O)Nc2nccc(=O)[nH]2)c2ccccc2c1=O | 1.2 |  |  | 
2 | CCOC(=O)c1sc(NC(=O)Cc2nn(C)c(=O)c3ccccc23)nc1C | 0.9 | 40 |  | 
3 | Cn1nc(CC(=O)Nc2ncc(-c3ccccc3)c(=O)[nH]2)c2ccccc2c1=O | 1.9 | 7470 |  | 
4 | Cn1nc(CC(=O)Nc2nccc3ccccc23)c2ccccc2c1=O | 4.9 | 170 |  | 
5 | Cn1nc(CC(=O)Nc2nc(-c3ccccc3)cs2)c2ccccc2c1=O | 1.8 | 70 | 0.3 | 
6 | Cn1nc(CC(=O)Nc2nc(-c3ccc(C(F)(F)F)cc3)cs2)c2ccccc2c1=O | 3.2 |  |  | 
7 | CN(C(=O)Cc1nn(C)c(=O)c2ccccc12)c1nc(-c2ccccc2)cs1 | 1.8 | 5960 |  | 
8 | Cn1nc(CC(=O)Nc2ccc(Cl)c(C(F)(F)F)c2)c2ccccc2c1=O | 2 | 2560 |  | 
9 | O=C(Cc1nn(CCO)c(=O)c2ccccc12)Nc1nc(-c2ccccc2)cs1 | 0.8 |  |  | 
10 | Cn1nc(CC(=O)Nc2nc(-c3ccccc3)c(C(=O)O)s2)c2ccccc2c1=O | 1.3 |  |  | 
11 | Cc1sc(NC(=O)Cc2nn(C)c(=O)c3ccccc23)nc1-c1ccccc1 | 3.4 | 10 |  | 
12 | Cn1nc(CC(=O)Nc2nc(-c3ccccc3O)cs2)c2ccccc2c1=O | 1.3 |  |  | 
13 | Cn1nc(CC(=O)NC23CC4CC(CC(O)(C4)C2)C3)c2ccccc2c1=O | 0.7 |  |  | 
14 | CCOC(=O)CN(C(=O)Cc1nn(C)c(=O)c2ccccc12)c1nc(-c2ccccc2)cs1 | 1.9 | 280 |  | 
15 | COc1ccc2c(oc3ccccc32)c1NC(=O)Cc1nn(C)c(=O)c2ccccc12 | 1.3 |  |  | 
16 | Cn1nc(CC(=O)Nc2nc(-c3ccc(Br)cc3)cs2)c2ccccc2c1=O | 3.6 | 100 |  | 
17 | CCc1oc(NC(=O)Cc2nn(C)c(=O)c3ccccc23)nc1-c1ccccc1 | 1 |  |  | 
18 | O=C(O)CCCCC(=O)Nc1nc(-c2ccccc2)cs1 |  |  |  | inactive
19 | Cn1nc(CC(=O)Nc2nc(-c3ccc(Cl)cc3)cs2)c2ccccc2c1=O | 3.4 |  |  | 

Row | Structure (SMILES) | fold change (FC) [1] | EC50 [2] [nM] | Activity [3] [%] | Activity [1]
20 | Cn1nc(CC(=O)NCc2n[nH]c(=O)c3ccccc23)c2ccccc2c1=O | 0.8 |  |  | 
21 | CCOC(=O)c1sc(NC(=O)Cc2nn(C)c(=O)c3ccccc23)nc1-c1ccccc1 | 1.3 |  |  | 
22 | O=C(O)Cc1nnc(O)c2ccccc12 |  |  |  | inactive
23 | CCOC(=O)Cc1nn(CC(=O)c2ccccc2)c(=O)c2ccccc12 | 1.1 |  |  | 
24 | CCOC(=O)Cc1nnc(O)c2ccccc12 |  |  |  | inactive
25 | Cc1sc(NC(=O)Cc2nn(C)c(=O)c3ccccc23)nc1-c1ccc(Br)cc1 | 3.4 | 3 |  | 
26 | Cn1nc(CC(=O)Nc2ncc(-c3ccccc3)s2)c2ccccc2c1=O | 1.6 |  |  | 
27 | COc1ccc(-c2nc(NC(=O)Cc3nn(C)c(=O)c4ccccc34)sc2C)cc1 | 2.9 | 9 | 1 | 
28 | CN(CCOc1ccc(CC2SC(=O)NC2=O)cc1)c1ccccn1 (centres undefined) [ROSIGLITAZONE] | 1.8 | 4490 |  | 
29 | O=C(Cc1n[nH]c(=O)c2ccccc12)Nc1nc(-c2ccccc2)cs1 | 1.8 | 40 |  | 
30 | Cn1nc(CC(=O)Nc2nc(-c3ccc(F)cc3)cs2)c2ccccc2c1=O | 2.7 |  |  | 
31 | CN(C(=O)CCCCC(=O)O)c1nc(-c2ccccc2)cs1 | 0.9 |  |  | 
32 | O=C(O)Cc1nn(CC(=O)c2ccccc2)c(=O)c2ccccc12 | 0.9 |  |  | 
33 | O=C(Cc1n[nH]c(=O)c2ccccc12)NNC(=O)c1nc(-c2ccccc2)cs1 | 0.9 |  |  | 
34 | NNC(=O)Cc1n[nH]c(=O)c2ccccc12 |  |  |  | inactive
35 | Cn1nc(CC(=O)Nc2nccs2)c2ccccc2c1=O | 1.7 | 120 |  | 
36 | Nc1nc(-c2ccccc2)cs1 |  |  |  | inactive
37 | Cn1nc(CC(=O)Nc2cc(-c3ccc(F)cc3)on2)c2ccccc2c1=O | 1.3 |  |  | 
38 | COC(=O)CCCCC(=O)N(C)c1nc(-c2ccccc2)cs1 | 1.2 |  |  | 
